Laboratory results: PubChem BioAssay
Values joined by “and” are separate entries in the source; they are usually repeats but may differ in a detail not shown here. Identical values can stand only once. Active and inactive are the calls of the source.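 Rule for the calls, unless noted: active = potentiation averaged over duplicate wells exceeding buffer-only control mean by more than 3 SD; inactive = the rest.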

Columns and labels:
[1] = thallium flux activation in parental CHO cells, counter-screen for KCNQ1 potentiator project (AID 493006;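 active = duplicate-averaged activation above buffer control mean plus 5 SD of those controls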); details: parental CHO-K1 cells, FluxOR thallium flux, at 10 µM; hits give high values
In short: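 Assay system: Untransfected host CHO-K1 cells with FluxOR thallium dye | Probe or stimulus: Potassium/thallium depolarization pulse | Schedule: Overnight 37 °C plating, 90 min RT dye, 20 min compound | Detection: Kinetic thallium-flux fluorescence | Read-out: Max-minus-min fluorescence over baseline, percent of buffer-to-R-L3 span | Benchmarks: Low control buffer, high control R-L3 activator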

[2] = biological target: Potassium voltage-gated channel subfamily KQT member 1 (Homo sapiens) (UniProt P51787); assay: KCNQ1 potassium channel potentiators, confirmation, FluxOR thallium flux, CHO cells, duplicates (AID 493007); details: KCNQ1 cell line, FluxOR thallium flux fluorescence, at 10 µM; hits give high values, % of reference activator effect, buffer zero;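 for outcome: cells depolarized by a potassium plus thallium sulfate stimulus after compound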
In short: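 Material: KCNQ1-expressing CHO cell line; Incubation: FluxOR dye loading 90 min, compound exposure 20 min, room temperature; Detection: FluxOR Tl+ flux fluorescence, 10 s baseline plus 110 s recording; Read-out: percent activation between buffer and R-L3 responses; Control set: buffer-only wells as 0% and R-L3 activator as 100%; Replication: duplicate wells per compound.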

[3] = biological target: Potassium voltage-gated channel subfamily KQT member 2 (Rattus norvegicus) (UniProt O88943); assay: rat KCNQ2 channel potentiation, selectivity assay for KCNQ1 potentiator project, KCNQ2-CHO-K1 cells (AID 493009;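 active = mean duplicate potentiation above the buffer control mean plus 5 SD of buffer wells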;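 note: assay conditions were tuned for KCNQ1 rather than KCNQ2 modulators; signal is max minus min fluorescence divided by baseline after thallium stimulus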); details: FluxOR thallium flux fluorescence, at 10 µM; hits give high values, scaled: buffer 0, activator control 100
[4] = biological target: Potassium voltage-gated channel subfamily KQT member 1 (Homo sapiens) (UniProt P51787); assay: KCNQ1 channel current potentiators, confirmation, orthogonal assay for KCNQ1 potentiator project, IonWorks patch clamp, KCNQ1-CHO cells (AID 493184;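 active = current rise at least 3 SD above the untreated control mean in each of two repeat wells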;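 for current potentiation: percent change of the same well's current before compound addition so 0% = no change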); details: automated patch clamp current, at 10 µM; hits give high values
In short: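 assay system = KCNQ1-expressing CHO cells | medium = external bath solution at pH 7.4 | probe or stimulus = 2,000 ms depolarization, -90 to +40 mV | compound dosing = 10 µM final, single point | measured by = automated voltage clamp, amphotericin B perforated patch | measure = percent current increase versus pre-compound level | replication = duplicates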

Chain of Potassium voltage-gated channel subfamily KQT member 2 (Rattus norvegicus) (O88943 whole entry, looked up): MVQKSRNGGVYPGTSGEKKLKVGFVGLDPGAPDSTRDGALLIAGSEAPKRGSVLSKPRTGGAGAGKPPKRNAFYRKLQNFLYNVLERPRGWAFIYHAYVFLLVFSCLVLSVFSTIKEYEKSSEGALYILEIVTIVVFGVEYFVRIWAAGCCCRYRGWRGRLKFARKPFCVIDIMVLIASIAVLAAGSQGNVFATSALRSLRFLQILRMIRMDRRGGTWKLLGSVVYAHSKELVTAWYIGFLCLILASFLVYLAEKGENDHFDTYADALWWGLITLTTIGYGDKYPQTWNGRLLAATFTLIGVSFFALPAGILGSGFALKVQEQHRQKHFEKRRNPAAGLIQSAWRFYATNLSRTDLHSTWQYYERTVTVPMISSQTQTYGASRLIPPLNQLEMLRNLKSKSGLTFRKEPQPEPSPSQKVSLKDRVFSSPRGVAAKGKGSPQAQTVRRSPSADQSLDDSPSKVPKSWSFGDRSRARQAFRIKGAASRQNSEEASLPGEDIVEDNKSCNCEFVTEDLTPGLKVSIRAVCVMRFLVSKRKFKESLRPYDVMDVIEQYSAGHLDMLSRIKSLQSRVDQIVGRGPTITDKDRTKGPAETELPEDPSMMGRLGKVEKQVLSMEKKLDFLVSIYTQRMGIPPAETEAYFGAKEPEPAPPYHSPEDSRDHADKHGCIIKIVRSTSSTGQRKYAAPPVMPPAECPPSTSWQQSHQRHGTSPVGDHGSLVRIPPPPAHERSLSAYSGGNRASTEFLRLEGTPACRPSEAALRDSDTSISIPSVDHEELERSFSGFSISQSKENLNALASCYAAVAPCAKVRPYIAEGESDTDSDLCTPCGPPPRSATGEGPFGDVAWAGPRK
Chain of Potassium voltage-gated channel subfamily KQT member 1 (Homo sapiens) (P51787 whole entry, looked up): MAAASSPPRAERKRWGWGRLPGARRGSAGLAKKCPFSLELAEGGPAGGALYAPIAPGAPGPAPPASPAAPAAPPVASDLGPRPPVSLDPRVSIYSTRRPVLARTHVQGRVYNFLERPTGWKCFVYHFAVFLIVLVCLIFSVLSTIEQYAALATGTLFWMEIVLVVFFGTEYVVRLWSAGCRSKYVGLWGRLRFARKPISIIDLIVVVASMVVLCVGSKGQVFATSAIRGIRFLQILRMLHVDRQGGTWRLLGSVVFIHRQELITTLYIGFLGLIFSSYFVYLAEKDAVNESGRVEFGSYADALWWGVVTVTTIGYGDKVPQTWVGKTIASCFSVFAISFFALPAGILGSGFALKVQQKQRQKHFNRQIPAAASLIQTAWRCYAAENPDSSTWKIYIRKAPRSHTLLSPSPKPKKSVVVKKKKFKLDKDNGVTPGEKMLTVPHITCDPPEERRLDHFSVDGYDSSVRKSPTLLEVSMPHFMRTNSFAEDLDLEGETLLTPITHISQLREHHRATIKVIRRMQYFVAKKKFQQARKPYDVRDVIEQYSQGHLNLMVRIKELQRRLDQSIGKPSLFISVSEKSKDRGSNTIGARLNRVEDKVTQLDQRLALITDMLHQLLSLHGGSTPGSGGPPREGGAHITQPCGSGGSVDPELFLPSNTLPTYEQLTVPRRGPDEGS

Structure (SMILES)	outcome [1]	potentiation [2]	outcome [3]	outcome [4]	outcome [2]	activation [1]	potentiation [3]	current potentiation [4]
Fc1ccccc1/C=N/NC(=S)Nc1ccc(Cl)cc1Cl	inactive	66.5% (active)	inactive	inactive	–	–	–	–
CC(OC(=O)CCCNC(=O)c1ccc(Cl)cc1)C(=O)N(C)Cc1ccccc1 (stereo not given)	inactive	–	inactive	inactive	inactive	–	–	–
CC1Oc2ccccc2OC1(O)c1ccccn1 (stereo not given)	–	26.5% (active)	–	inactive	–	142% (active)	142% (active)	–
C=CCOc1c(Br)cc(/C=N/Nc2ccc(C(=O)O)cc2)cc1OCC	inactive	–	inactive	inactive	inactive	–	–	–
O=c1c(O)c(-c2cccs2)oc2ccc(Cl)cc12	–	128% (active)	–	inactive	–	570% (active)	553% (active)	–
CC(C)(C)NC(=O)C(=O)NNC(=O)COc1ccc(Br)cc1	–	53% (active)	–	inactive	–	227% (active)	215% (active)	–
Cc1[nH]n(-c2ccccc2)c(=O)c1N=Nc1nccs1	–	418% (active)	–	–	–	816% (active)	787% (active)	20.9% (active)
NC(=O)COC(=O)c1ccccc1Nc1ccc(SC(F)F)cc1	inactive	26% (active)	–	inactive	–	–	147% (active)	–
CCN(CC)CC(O)Cn1c2ccccc2c2ccccc21 (stereo not given)	inactive	–	inactive	inactive	inactive	–	–	–
CCCCCC/C(C)=C1/SC(=S)NC1=O	–	264% (active)	–	inactive	–	752% (active)	612% (active)	–
CSc1nc(C)c2c(n1)N(c1ccc(C(C)C)cc1)CC2	inactive	–	inactive	inactive	inactive	–	–	–
O=[N+]([O-])c1ccc(/C([O-])=C(/C(=S)NCc2ccco2)[n+]2ccccc2)cc1	inactive	–	inactive	inactive	inactive	–	–	–
COc1cccc(C=NCC(C)N=Cc2cccc(OC)c2O)c1O (stereo not given)	inactive	–	inactive	inactive	inactive	–	–	–
Fc1cccc2sc(Nc3nnc(-c4ccccc4)o3)nc12	–	198% (active)	–	inactive	–	531% (active)	481% (active)	–
Fc1cccc(/C=N/NC(=S)Nc2ccccc2Cl)c1	inactive	41.5% (active)	–	inactive	–	–	158% (active)	–
C=CCN(CC=C)C(=S)NC(=O)Cc1cccc2ccccc12	–	68.5% (active)	–	inactive	–	210% (active)	245% (active)	–
Cc1ccc(-c2ccc(=O)n(Cc3cccc(Br)c3)n2)cc1	inactive	–	inactive	inactive	inactive	–	–	–
O=C(O)c1ccc2c(c1)C(=O)N(c1ccc(Cl)cn1)C2=O	inactive	–	inactive	inactive	inactive	–	–	–
CC(=O)Nc1c2c(nn1-c1ccc(C)cc1)CS(=O)(=O)C2	inactive	–	inactive	inactive	inactive	–	–	–
Cc1nn(-c2ccccc2)c(Cl)c1/C=N\NC(=O)c1cncc(Br)c1	inactive	–	inactive	inactive	inactive	–	–	–

Structure (SMILES)	outcome [1]	potentiation [2]	outcome [3]	outcome [4]	outcome [2]	activation [1]	potentiation [3]	current potentiation [4]
CCOC(=O)c1c(NS(C)(=O)=O)sc2c1CCC(C)C2 (stereo not given)	–	24.5% (active)	–	inactive	–	173% (active)	190% (active)	–
Cc1cc(C(=O)NN)n[nH]1	inactive	–	inactive	inactive	inactive	–	–	–
Cc1ccc2cc3cc(C(=O)NC4CC4)oc3nc2c1	inactive	–	inactive	inactive	inactive	–	–	–
Cc1ccccc1-c1nc(-c2ccccn2)no1	inactive	–	inactive	inactive	inactive	–	–	–
CNC(=O)c1nnsc1S(=O)c1ccc(Cl)cc1 (stereo not given)	inactive	–	inactive	inactive	inactive	–	–	–
O=C(NC(=S)Nc1ccccc1Cl)c1cncc(Br)c1	inactive	–	inactive	inactive	inactive	–	–	–
Cc1c(CN2CCN(C)C(CCO)C2)[nH]c2c(Cl)cccc12 (stereo not given)	inactive	–	inactive	inactive	inactive	–	–	–
CC(C)(C)NC(=O)C(=O)NNC(=O)c1ccc(C(C)(C)C)cc1	–	112% (active)	–	inactive	–	341% (active)	352% (active)	–
CCN(C(=S)NC(=O)c1ccccc1Br)C1CCCCC1	–	124% (active)	–	inactive	–	358% (active)	370% (active)	–
CCOc1ccc(NC(=O)CN(C)C(=O)c2c(-c3c(F)cccc3Cl)noc2C)cc1OCC	inactive	–	inactive	inactive	inactive	–	–	–
O=C1c2ccccc2NC(c2ccc(Br)s2)N1O (stereo not given)	–	57% (active)	–	inactive	–	282% (active)	252% (active)	–
O=C(Nc1ccccc1Cl)N1CCN(c2ccccn2)CC1	inactive	–	inactive	inactive	inactive	–	–	–
O=C(c1ccco1)N1CCN(S(=O)(=O)c2ccc(F)cc2)CC1	inactive	–	inactive	inactive	inactive	–	–	–
COc1cccc(C(=O)NNC(=O)C(=O)Nc2ccc(C)c(Cl)c2)c1	–	99% (active)	–	inactive	–	278% (active)	311% (active)	–
O=C(CN1CCCC1)Nc1ccc2c(c1)CCC2	inactive	–	inactive	inactive	inactive	–	–	–
O=c1c2cccnc2n(-c2ccccc2)n1Cc1ccc(Cl)cc1	inactive	–	inactive	inactive	inactive	–	–	–
COC(=O)c1c(NC(=S)Nc2ccc(F)cc2[N+](=O)[O-])sc2c1CCCCC2	–	32.5% (active)	–	inactive	–	160% (active)	180% (active)	–
Cc1[nH]n(-c2cccc3ccccc23)c(=O)c1/C=N/c1sc2c(c1C#N)CCC2	–	122% (active)	–	inactive	–	204% (active)	288% (active)	–
COc1ccc(-c2csc(NC(=S)NC(=O)c3ccco3)n2)cc1	–	80.5% (active)	–	inactive	–	264% (active)	216% (active)	–
Cc1cc(C(=O)N/N=C/c2cccs2)no1	inactive	–	inactive	inactive	inactive	–	–	–

Structure (SMILES)	outcome [1]	potentiation [2]	outcome [3]	outcome [4]	outcome [2]	activation [1]	potentiation [3]	current potentiation [4]
Cc1ccc(O)c(C(=O)CC(=O)c2ccc(Cl)cc2)c1	inactive	–	inactive	inactive	inactive	–	–	–
CC(/C=C1\SC(=S)N(NS(=O)(=O)c2ccc(C)cc2)C1=O)=C\c1ccccc1	–	424% (active)	–	inactive	–	507% (active)	666% (active)	–
COc1ccccc1C(=O)NNC(=O)C(=O)NC(C)(C)C	–	68% (active)	–	inactive	–	185% (active)	246% (active)	–
Cc1cc(NC(=O)CSc2nc(C3CC3)nc3sc(C)c(C)c23)no1	–	38% (active)	–	inactive	–	148% (active)	172% (active)	–
Cc1cc(Br)ccc1OCC(=O)NNC(=O)C(=O)Nc1ccccc1	–	224% (active)	–	inactive	–	406% (active)	478% (active)	–
Cc1ccc(C)c(NC(=S)NC(=O)c2cncc(Br)c2)c1	inactive	18.5% (active)	inactive	inactive	–	–	–	–
CCNc1nc(NCC)n2c(SCC(=O)Nc3ccc(F)cc3)nnc2n1	inactive	–	inactive	inactive	inactive	–	–	–
Cc1ccc(-n2cccc2/C=C2\C(=N)N3N=C(C(C)C)SC3=NC2=O)cc1	inactive	23.5% (active)	inactive	–	–	–	–	36% (active)
CC(C)c1ccc(OCC(=O)NNC(=S)NC(=O)c2ccco2)c(Br)c1	–	68.5% (active)	–	inactive	–	154% (active)	232% (active)	–
Cc1ccc(SCc2[nH]nc3c2C(c2ccco2)C(C#N)=C(N)O3)cc1 (stereo not given)	inactive	–	inactive	inactive	inactive	–	–	–
CCn1c(SC(C)C(=O)O)nc2sc3c(c2c1=O)CCC3 (stereo not given)	–	42.5% (active)	–	inactive	–	203% (active)	230% (active)	–
O=C1OCCC1Sc1nc2ccccc2c(=O)n1Cc1ccc(F)cc1 (stereo not given)	–	44% (active)	–	inactive	–	158% (active)	169% (active)	–
Cc1cc(NC(=O)CCC(=O)N(C2CC2)C(C(=O)NC(C)(C)C)c2ccccc2Cl)no1 (stereo not given)	inactive	25.5% (active)	inactive	inactive	–	–	–	–
CC(/C=N/n1c(-c2ccc(C)cc2)n[nH]c1=S)=C\c1ccco1	inactive	–	inactive	inactive	inactive	–	–	–
CCn1c(CSc2nc3ccccc3n2C)nc2ccccc21	inactive	–	inactive	inactive	inactive	–	–	–
CCCCC/C=N\NC(=O)Cc1ccc([N+](=O)[O-])cc1	inactive	–	inactive	inactive	inactive	–	–	–
C1=Nc2ccccc2CN1c1ccccc1	inactive	–	inactive	inactive	inactive	–	–	–
NC(=NCCCCCCN=C(N)/N=C(\N)Nc1ccc(Cl)cc1)/N=C(\N)Nc1ccc(Cl)cc1	–	59.5% (active) and 91.5% (active)	–	inactive	–	240% (active) and 259% (active)	183% (active) and 216% (active)	–
Cc1cc(C(=O)CSc2nnc(N)s2)c(C)n1C1CC1	inactive	–	inactive	inactive	inactive	–	–	–
Cc1ccc(/C=C/C(=O)c2ccccc(=O)c2O)c(C)c1	–	118% (active)	–	inactive	–	244% (active)	280% (active)	–
